This note sets out measurements from ChEMBL document CHEMBL3286358, “Biological evaluation of tanshindiols as EZH2 histone methyltransferase inhibitors” (Bioorg Med Chem Lett, 2014).

Activity calls are given as the source filed them. No cut-off for these calls is given here.

One test concerns the target EZH2/SUZ12/EED complex (Homo sapiens, UniProt O75530+Q15022+Q15910). Nature of the test: (§1) Inhibition of EZH2 histone methyltransferase activity in EZH2/SUZ12/EED protein complex (unknown origin) using histone H3 peptide/S-adenosylmethionine as substrate after 2 hrs by TR-FRET assay. A general note: TR-FRET usually uses a lanthanide donor and a delayed reading to cut background.

Test [1] addresses EZH2/SUZ12/EED complex (Homo sapiens) (UniProt Q15910+O75530+Q15022). Described as §1.
Test [2] is described as follows: Cytotoxicity against human Pfeiffer cells expressing EZH2 […] mutant assessed as growth inhibition after 72 hrs by WST-1 assay. It counts as functional. The gist of the method: (§2)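 Growth inhibition of tumour lines read by WST-1 viability assay. GI50 taken as the half-maximal growth-inhibitory concentration.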
For orientation: Tetrazolium assays rely on reduction of a dye to a coloured formazan, in cell work by metabolically active cells.

A further test concerns A549. Nature of the test: Cytotoxicity against human A549 cells assessed as growth inhibition after 72 hrs by WST-1 assay. The test is classed as functional. The following applies: A549, 72 h. Summed up: as §2
Test [3] in a line: Cytotoxicity against human U87MG cells assessed as growth inhibition after 72 hrs by WST-1 assay. The test is classed as functional, U-87MG ATCC. The following applies: U-87 MG. Summed up:
as §2

The next test concerns T98G. The test is described as follows: Cytotoxicity against human T98G cells assessed as growth inhibition after 72 hrs by WST-1 assay. It counts as functional. The gist of the method: as §2
A short description of test [4]: Cytotoxicity against human U2932 cells assessed as growth inhibition after 72 hrs by WST-1 assay. The test is classed as functional. Conditions: U2932, 72 h. Summed up: as §2
For the next test, the system named is Daudi. Nature of the test: Cytotoxicity against human Daudi cells assessed as growth inhibition after 72 hrs by WST-1 assay. The test is classed as functional. Summed up:
as §2

The test system of the next test is PC-3. The test is described as follows: Cytotoxicity against human PC3 cells assessed as growth inhibition after 72 hrs by WST-1 assay. The following applies: PC-3, 72 h. The test is classed as functional. Summed up: as §2
Test [5] is described as follows: Cell cycle arrest in human Pfeiffer cells assessed as accumulation at G1 phase at 5 uM after 72 hrs (reference value: 59%). It counts as functional, cell-based. Summed up: (§3)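 Pfeiffer cells (DLBCL carrying EZH2 A677G) exposed 72 h to 1, 2.5 or 5 µM, with untreated control. DNA content histograms are gated as M1 sub-G1, M2 G1, M3 S and M4 G2/M. Values are the percentage of cells in each gate.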

Test [6] can be described thus: Cell cycle arrest in human Pfeiffer cells assessed as accumulation at sub-G1 phase at 5 uM after 72 hrs (reference value: 9%). It counts as functional, cell-based. The gist of the method: as §3
Test [7] concerns Pfeiffer. Nature of the test: Induction of apoptosis in human Pfeiffer cells assessed as increase in cleaved caspase-3 level at 1 to 3 uM after 72 hrs by Western blotting analysis. It counts as functional, cell-based. The gist of the method:
(§4)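 Pfeiffer cells treated 72 h. Lysates analysed by Western blot for apoptosis markers.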

The subject of test [8] is Pfeiffer. Nature of the test: Induction of apoptosis in human Pfeiffer cells assessed as increase in cleaved PARP level at 1 to 3 uM after 72 hrs by Western blotting analysis. The test is classed as functional, cell-based. The gist of the method: as §4
A general note: A western blot detects proteins with antibodies after separation by electrophoresis.

Test [9] can be described thus: Cell cycle arrest in human Pfeiffer cells assessed as accumulation at G2/M phase at 1 uM after 72 hrs (reference value: 10%). The test is classed as functional, cell-based. Summed up:
as §3

A short description of test [10]: Inhibition of EZH2 histone methyltransferase […] mutant in EZH2/SUZ12/EED/RbAp46/48 protein complex (unknown origin) using histone H3 peptide/S-adenosylmethionine as substrate after 2 hrs by Lineweaver-Burk plot analysis. Set-up: species or system Homo sapiens. The gist of the method: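 EZH2 A677G mutant activity measured with inhibitor at 0, 0.625, 1.25 and 2.5 µM. Inhibition mode analysed by Lineweaver–Burk plot.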

Test [11] can be described thus: Cell cycle arrest in human Pfeiffer cells assessed as accumulation at S phase at 5 uM after 72 hrs (reference value: 21%). The test is classed as functional, cell-based. The gist of the method: as §3
The subject of test [12] is Pfeiffer. The test is described as follows: Induction of apoptosis in human Pfeiffer cells assessed as DNA content at 1 to 5 uM after 72 hrs by DAPI staining-based analysis. The test is classed as functional, cell-based. Summed up:
as §3

Test [13] can be described thus: Cell cycle arrest in human Pfeiffer cells assessed as accumulation at G1 phase at 2.5 uM after 72 hrs (reference value: 59%). The test is classed as functional, cell-based. Summed up:
as §3

The target of test [14] is Histone-lysine N-methyltransferase EZH2 (Homo sapiens) (UniProt Q15910). Conditions: 1 to 3 uM.
In test [15] the test system is Pfeiffer. Nature of the test: Induction of apoptosis in human Pfeiffer cells assessed as increase in cleaved caspase-7 level at 1 to 3 uM after 72 hrs by Western blotting analysis. It counts as functional, cell-based. The gist of the method: as §4
The target of test [16] is Histone-lysine N-methyltransferase EZH2 (Homo sapiens) (UniProt Q15910). Conditions: 3 uM.
Test [17] can be described thus: Cell cycle arrest in human Pfeiffer cells assessed as accumulation at sub-G1 phase at 1 uM after 72 hrs (reference value: 9%). The test is classed as functional, cell-based. The gist of the method: as §3
Test [18] can be described thus: Cell cycle arrest in human Pfeiffer cells assessed as accumulation at G2/M phase at 2.5 uM after 72 hrs (reference value: 10%). The test is classed as functional, cell-based. The gist of the method:
as §3

The nature of test [19]: Cell cycle arrest in human Pfeiffer cells assessed as accumulation at S phase at 1 uM after 72 hrs (reference value: 21%). The test is classed as functional, cell-based. Summed up: as §3
Test [20] in a line: Cell cycle arrest in human Pfeiffer cells assessed as accumulation at G2/M phase at 5 uM after 72 hrs (reference value: 10%). The test is classed as functional, cell-based. Summed up:
as §3

A short description of test [21]: Cell cycle arrest in human Pfeiffer cells assessed as accumulation at sub-G1 phase at 2.5 uM after 72 hrs (reference value: 9%). The test is classed as functional, cell-based. The gist of the method:
as §3

The target in test [22] is Histone-lysine N-methyltransferase EZH2 (Homo sapiens) (UniProt Q15910). Conditions: 3 uM. This is another data set of the same source.
The target of test [23] is EZH2/SUZ12/EED/RBBP7/RBBP4. The test is described as follows: Competitive inhibition of EZH2 histone methyltransferase activity in EZH2/SUZ12/EED/RbAp46/48 (unknown origin) using histone H3 peptide/varying concentration of S-adenosylmethionine as substrate after 2 hrs by Lineweaver-Burk plot analysis. The test is classed as protein-complex assay, Homo sapiens. Summed up: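 PRC2 complex (EZH2, EED, SUZ12, RbAp46/48) as enzyme. Histone H3 peptide fixed at 150 nM, SAM varied. Inhibitor at 0, 0.625, 1.25 and 2.5 µM.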

A short description of test [24]: Cell cycle arrest in human Pfeiffer cells assessed as accumulation at G1 phase at 1 uM after 72 hrs (reference value: 59%). The test is classed as functional, cell-based. The gist of the method: as §3
The nature of test [25]: Cell cycle arrest in human Pfeiffer cells assessed as accumulation at S phase at 2.5 uM after 72 hrs (reference value: 21%). The test is classed as functional, cell-based. The gist of the method:
as §3

EZH2/SUZ12/EED complex, sequence (Q15910 whole entry): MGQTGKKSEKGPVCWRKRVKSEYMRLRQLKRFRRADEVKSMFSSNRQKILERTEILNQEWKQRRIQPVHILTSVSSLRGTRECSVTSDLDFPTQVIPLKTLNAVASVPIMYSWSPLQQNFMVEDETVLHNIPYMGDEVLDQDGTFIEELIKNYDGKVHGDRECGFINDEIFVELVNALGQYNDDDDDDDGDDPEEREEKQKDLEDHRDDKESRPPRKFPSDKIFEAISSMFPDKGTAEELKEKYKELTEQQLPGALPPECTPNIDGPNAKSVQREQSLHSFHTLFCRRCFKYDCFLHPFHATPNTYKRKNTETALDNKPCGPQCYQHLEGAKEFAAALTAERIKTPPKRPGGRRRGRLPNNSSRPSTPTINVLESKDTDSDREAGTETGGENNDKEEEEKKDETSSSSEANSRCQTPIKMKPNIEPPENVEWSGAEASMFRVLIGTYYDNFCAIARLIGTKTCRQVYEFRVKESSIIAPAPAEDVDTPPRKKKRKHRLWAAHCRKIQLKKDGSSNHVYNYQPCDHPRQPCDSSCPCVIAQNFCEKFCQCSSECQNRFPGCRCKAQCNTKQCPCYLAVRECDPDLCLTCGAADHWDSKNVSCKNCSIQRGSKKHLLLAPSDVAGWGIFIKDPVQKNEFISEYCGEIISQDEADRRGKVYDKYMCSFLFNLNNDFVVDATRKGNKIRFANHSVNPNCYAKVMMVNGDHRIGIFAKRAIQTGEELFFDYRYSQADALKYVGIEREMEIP
EZH2/SUZ12/EED complex, sequence (O75530 whole entry): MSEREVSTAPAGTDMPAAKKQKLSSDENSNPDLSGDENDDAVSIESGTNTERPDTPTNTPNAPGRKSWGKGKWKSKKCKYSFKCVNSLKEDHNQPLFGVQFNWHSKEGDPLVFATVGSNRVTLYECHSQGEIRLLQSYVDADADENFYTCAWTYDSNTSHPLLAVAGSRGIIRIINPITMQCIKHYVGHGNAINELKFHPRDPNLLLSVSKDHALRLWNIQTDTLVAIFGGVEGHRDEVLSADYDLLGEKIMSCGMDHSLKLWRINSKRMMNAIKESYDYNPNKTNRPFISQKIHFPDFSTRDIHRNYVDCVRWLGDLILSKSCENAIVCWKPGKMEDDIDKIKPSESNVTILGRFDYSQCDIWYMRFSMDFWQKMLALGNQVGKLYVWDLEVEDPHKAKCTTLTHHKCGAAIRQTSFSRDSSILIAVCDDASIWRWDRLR
EZH2/SUZ12/EED complex, sequence (Q15022 whole entry): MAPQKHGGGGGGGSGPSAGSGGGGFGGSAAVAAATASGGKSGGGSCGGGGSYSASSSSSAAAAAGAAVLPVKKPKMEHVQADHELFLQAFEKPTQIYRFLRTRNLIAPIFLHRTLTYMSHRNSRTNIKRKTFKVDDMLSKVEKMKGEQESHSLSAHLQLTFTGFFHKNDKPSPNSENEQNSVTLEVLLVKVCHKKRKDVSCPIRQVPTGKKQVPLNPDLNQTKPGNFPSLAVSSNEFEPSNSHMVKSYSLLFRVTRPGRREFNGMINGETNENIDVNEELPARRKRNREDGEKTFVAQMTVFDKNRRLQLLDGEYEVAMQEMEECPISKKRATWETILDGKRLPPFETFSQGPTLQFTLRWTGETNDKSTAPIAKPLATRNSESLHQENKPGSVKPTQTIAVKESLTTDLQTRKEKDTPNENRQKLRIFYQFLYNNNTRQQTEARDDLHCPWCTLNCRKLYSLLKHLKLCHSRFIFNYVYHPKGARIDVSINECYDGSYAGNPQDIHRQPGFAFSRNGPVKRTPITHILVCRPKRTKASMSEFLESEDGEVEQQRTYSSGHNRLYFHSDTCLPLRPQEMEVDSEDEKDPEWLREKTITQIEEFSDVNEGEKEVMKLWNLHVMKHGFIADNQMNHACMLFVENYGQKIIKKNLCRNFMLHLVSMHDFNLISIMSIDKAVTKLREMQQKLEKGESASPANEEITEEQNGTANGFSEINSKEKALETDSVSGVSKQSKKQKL
Histone-lysine N-methyltransferase EZH2 (Homo sapiens), sequence (Q15910 whole entry, looked up): as the sequence (Q15910 whole entry) above
EZH2/SUZ12/EED complex (Homo sapiens), sequence (O75530 2-441 partner limits assumed): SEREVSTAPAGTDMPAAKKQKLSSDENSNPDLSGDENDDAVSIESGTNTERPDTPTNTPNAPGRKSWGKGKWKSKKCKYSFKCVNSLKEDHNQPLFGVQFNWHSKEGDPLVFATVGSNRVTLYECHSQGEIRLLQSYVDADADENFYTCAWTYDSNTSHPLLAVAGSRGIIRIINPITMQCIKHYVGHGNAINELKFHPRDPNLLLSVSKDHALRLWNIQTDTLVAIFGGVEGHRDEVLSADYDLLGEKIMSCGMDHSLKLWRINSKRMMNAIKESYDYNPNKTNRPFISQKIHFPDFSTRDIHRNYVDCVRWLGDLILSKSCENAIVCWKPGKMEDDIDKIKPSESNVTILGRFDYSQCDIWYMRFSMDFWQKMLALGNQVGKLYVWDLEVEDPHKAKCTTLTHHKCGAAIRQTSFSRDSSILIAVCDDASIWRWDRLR
EZH2/SUZ12/EED complex (Homo sapiens), sequence (Q15022 whole entry partner): as the sequence (Q15022 whole entry) above
EZH2/SUZ12/EED complex (Homo sapiens), sequence (Q15910 whole entry): as the sequence (Q15910 whole entry) above

`Cc1coc2c1C(=O)C(=O)c1c-2ccc2c1CCCC2(C)C` [TANSHINONE IIA]: at EZH2/SUZ12/EED complex, the 50% inhibitory concentration (IC50) (in general, the midpoint of a concentration-inhibition curve) came to 28.1 µM. The inhibition (usually the share of the control response that was lost under treatment) in [1] is “Dose-dependent effect”.
In the same order, the values of `Cc1coc2c1C(=O)C(=O)c1c-2ccc2c(C)cccc12` [TANSHINONE I] are 8.9 µM and “Dose-dependent effect”.
On the same counts, the results for `Cc1coc2c1C(=O)C(=O)c1c-2ccc2c1CC[C@H](O)[C@]2(C)O` are 0.52 µM and “Dose-dependent effect”.
In the case of `CC[C@H](C)n1cc(C)c2c(C(=O)NCc3c(C)cc(C)[nH]c3=O)cc(-c3ccc(N4CCNCC4)nc3)cc21` [GSK2816126], the GI50 (commonly the concentration at which growth is held to half of that of the control) in [2] turned out to be 0.18 µM; in the test on A549, 18.7 µM; in test [3], 28.5 µM; in the test with T98G it was 12.6 µM; in test [4], 6.7 µM; in the test with Daudi, 11.2 µM. The GI50 with PC-3 stood at 9.4 µM.
For the compound `Cc1coc2c1C(=O)C(=O)c1c-2ccc2c1CC[C@@H](O)[C@]2(C)O`, the Activity in test [5] was 41%; in [6], 21%; in test [9] it was 11%; in test [11], 29%; in test [13] it was 51%; in test [17], 11%. The Activity was determined as 11% in test [18]; 20% in test [19]; 7% in [20]; 13% in test [21]; 58% in test [24]; 24% in test [25]. The GI50 in test [2] is 1.5 µM; in the test with A549, 4.2 µM; in test [3] it was 5.7 µM; with T98G, 6 µM; in test [4] it was 9.5 µM; in the test on Daudi, 10.6 µM. For the same compound, the GI50 in the test on PC-3 is 4 µM. For the same compound, the outcome in the test on Pfeiffer [7], in the test with Pfeiffer [8], in the test with Pfeiffer [12] and in the test on Pfeiffer [15] was Active. Also, the Ki (usually the equilibrium dissociation constant of an inhibitor or competing ligand from its target) is 0.176 µM in test [10] and 0.194 µM in test [23]. The inhibition result in test [14] is “Active”. The compound also registered an IC50 against EZH2/SUZ12/EED complex of 0.55 µM. For the same compound, the inhibition result in [1] is “Dose-dependent effect”; in [16] it was 50%; in test [22], 50%.
`COC(=O)[C@@]1(C)CCCc2c1ccc1c2C(=O)C(=O)c2c(C)coc2-1` [METHYL TANSHINONATE] yielded an IC50 against EZH2/SUZ12/EED complex of 9.6 µM. Besides, in test [1], the inhibition result was “Dose-dependent effect”.
Compound `Cc1coc2c1C(=O)C(=O)c1c-2ccc2c1CCCC2(C)CO` (configuration not stated) [TANSHINONE IIB] returned an IC50 on EZH2/SUZ12/EED complex of 4.8 µM. Further, the inhibition result in test [1] is “Dose-dependent effect”.
